Experiment [1] concerns PC-3. As to the kind of experiment: Antiandrogenic activity in human PC3 cells expressing androgen receptor T877A mutant assessed as inhibition of DHT-induced ARE-dependent transactivation at 1 uM after 24 hrs by luciferase reporter gene assay. It counts as cell-based. Summed up:
(§1)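 PC-3 cells, which lack endogenous AR, transiently transfected with plasmids expressing human AR (WT, T877A, W741C or H874Y) plus an ARE-driven MMTV-luc reporter. Cells were treated with or without 0.1 nM DHT. Firefly luciferase was standardized to a Renilla control and normalized to the 0.1 nM DHT signal. Mean ± sd.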
In general terms: A reporter such as luciferase makes a cellular process visible.

Experiment [2] addresses T1, Progesterone receptor (Homo sapiens) (UniProt P06401).
T1 sequence (whole entry): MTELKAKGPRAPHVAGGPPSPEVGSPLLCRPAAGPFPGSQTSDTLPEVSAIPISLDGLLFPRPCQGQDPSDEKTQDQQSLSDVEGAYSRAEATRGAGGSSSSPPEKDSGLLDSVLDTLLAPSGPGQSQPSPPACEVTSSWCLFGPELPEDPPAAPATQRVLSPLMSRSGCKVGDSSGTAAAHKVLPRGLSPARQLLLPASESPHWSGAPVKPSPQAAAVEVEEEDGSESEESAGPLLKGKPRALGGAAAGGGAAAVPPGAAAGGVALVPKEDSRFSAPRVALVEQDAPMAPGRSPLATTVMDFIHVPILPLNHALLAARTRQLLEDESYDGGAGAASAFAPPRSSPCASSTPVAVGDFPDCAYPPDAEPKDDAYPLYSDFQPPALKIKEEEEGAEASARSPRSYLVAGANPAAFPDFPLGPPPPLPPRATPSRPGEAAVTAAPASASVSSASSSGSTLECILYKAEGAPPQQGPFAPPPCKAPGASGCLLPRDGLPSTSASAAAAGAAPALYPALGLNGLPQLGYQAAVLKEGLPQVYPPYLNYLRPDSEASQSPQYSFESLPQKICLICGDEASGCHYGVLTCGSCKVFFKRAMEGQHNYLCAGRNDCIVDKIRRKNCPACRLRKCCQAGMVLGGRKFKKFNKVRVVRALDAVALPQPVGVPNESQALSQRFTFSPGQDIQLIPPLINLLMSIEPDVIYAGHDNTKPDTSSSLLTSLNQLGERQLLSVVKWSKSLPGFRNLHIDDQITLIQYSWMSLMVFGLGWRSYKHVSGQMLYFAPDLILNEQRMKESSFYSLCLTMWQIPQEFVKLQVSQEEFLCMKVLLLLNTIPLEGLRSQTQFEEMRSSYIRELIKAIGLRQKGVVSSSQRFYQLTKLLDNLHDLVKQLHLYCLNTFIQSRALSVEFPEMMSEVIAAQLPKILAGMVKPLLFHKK
As to the kind of experiment: Antagonist activity at human PR B-form expressed in human PC3 cells assessed as inhibition of R5020-induced transactivation at 1 uM after 24 hrs by luciferase reporter gene assay. It counts as functional, cell-based. The conditions noted are these: PC-3. In short, it runs like this:
(§2)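 PC-3 cells carrying a luciferase reporter for transactivation by the human PR B form. Antagonist mode used 10 nM R5020 as the agonist. Agonist mode ran in the absence of R5020. Luciferase read-out.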

In experiment [3] the test system is PC-3. The experiment is described as follows: Antiandrogenic activity in human PC3 cells expressing androgen receptor W741C mutant assessed as inhibition of DHT-induced ARE-dependent transactivation at 1 uM after 24 hrs by luciferase reporter gene assay. It counts as cell-based. In short, it runs like this:
as §1

Experiment [4] concerns PC-3. As to the kind of experiment: Activity in human PC3 cells expressing androgen receptor H874Y mutant assessed as ARE-dependent transactivation at 1 uM after 24 hrs by luciferase reporter gene assay in absence of DHT. It counts as cell-based. Summed up: as §1
Experiment [5] has as its system CWR22R. As to the kind of experiment: Cytotoxicity against human 22Rv1 cells after 72 hrs by MTT assay. It counts as functional, cell-based. The conditions noted are these: 22Rv1, 72 h.
In experiment [6] the target is T2, Androgen receptor (Rattus norvegicus) (UniProt P15207).
T2 sequence (whole entry): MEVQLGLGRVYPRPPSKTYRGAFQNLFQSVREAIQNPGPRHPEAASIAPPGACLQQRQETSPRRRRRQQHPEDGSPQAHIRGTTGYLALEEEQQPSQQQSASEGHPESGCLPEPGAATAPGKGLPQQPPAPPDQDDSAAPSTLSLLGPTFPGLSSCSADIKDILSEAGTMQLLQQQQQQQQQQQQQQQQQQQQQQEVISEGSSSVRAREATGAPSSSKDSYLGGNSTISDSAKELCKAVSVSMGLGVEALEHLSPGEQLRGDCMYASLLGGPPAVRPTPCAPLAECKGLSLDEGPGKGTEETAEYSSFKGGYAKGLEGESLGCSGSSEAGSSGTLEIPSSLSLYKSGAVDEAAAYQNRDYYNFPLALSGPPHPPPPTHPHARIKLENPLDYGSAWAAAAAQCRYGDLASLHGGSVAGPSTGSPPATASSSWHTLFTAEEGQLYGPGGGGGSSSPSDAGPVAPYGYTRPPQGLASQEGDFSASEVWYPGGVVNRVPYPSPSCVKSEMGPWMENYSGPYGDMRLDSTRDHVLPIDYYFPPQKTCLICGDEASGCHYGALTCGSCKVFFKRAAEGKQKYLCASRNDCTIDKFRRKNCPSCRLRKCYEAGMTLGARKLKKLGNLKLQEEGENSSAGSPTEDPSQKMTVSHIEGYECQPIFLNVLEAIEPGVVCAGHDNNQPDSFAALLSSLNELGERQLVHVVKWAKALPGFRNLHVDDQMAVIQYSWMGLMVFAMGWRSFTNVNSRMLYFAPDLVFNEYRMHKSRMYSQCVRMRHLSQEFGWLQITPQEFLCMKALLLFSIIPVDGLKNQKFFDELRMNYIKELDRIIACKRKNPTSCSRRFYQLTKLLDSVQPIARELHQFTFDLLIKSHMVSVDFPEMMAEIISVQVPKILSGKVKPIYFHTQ
As to the kind of experiment: Binding affinity to rat androgen receptor ligand binding domain by competitive fluorescence polarization assay. In short, it runs like this: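 Competitive fluorescence polarization with the PolarScreen AR competitor kit, measuring displacement of a fluorescent tracer from the AR-LBD. Polarization was normalized to DMSO vehicle, which sets the maximum. Tracer without receptor sets the minimum, and DHT served as positive control. Average ± sd of experiments in triplicate.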
For orientation: In fluorescence polarisation assays a small probe gives low polarisation when free and higher when bound to something large.

Experiment [7] can be described thus: Cytotoxicity against human C4-2B cells after 72 hrs by MTT assay. The experiment is classed as functional, cell-based. Conditions: LNCaP C4-2B.
Experiment [8] deals with T1, Progesterone receptor (Homo sapiens). As to the kind of experiment: Antagonist activity at human PR B-form expressed in human PC3 cells assessed as inhibition of R5020-induced transactivation at 0.1 uM after 24 hrs by luciferase reporter gene assay. The experiment is classed as functional, cell-based. The conditions noted are these: PC-3. In short, it runs like this:
as §2

In general, IC50 refers to the concentration that gives 50% inhibition. Read a low IC50 as inhibition by little substance.

Activity calls are given as the source filed them. The calls are words filed in the database; no cut-off is given here.

`COc1cc(/C=C(\C(=O)/C=C/C2=C(C)CCCC2(C)C)C(=O)/C=C/c2ccc(O)c(OC)c2)ccc1O`: the result in experiment [1] and in experiment [3] was Active. The outcome in experiment [2], in experiment [4] and in experiment [8] was inactive. Moreover, the IC50 turned out to be 2200 nM in experiment [5] and 1600 nM in experiment [7]. In addition, the Activity result in experiment [6] is “Dose-dependent effect”.

For the origin of these results see ChEMBL document CHEMBL1153534, “Design and synthesis of androgen receptor antagonists with bulky side chains for overcoming antiandrogen resistance” (J Med Chem, 2009).
